Substitutions are numbered along the chain they refer to. Square brackets hold non-standard residues; d marks the D form. pY = N[C@@H](Cc1ccc(OP(=O)(O)O)cc1)C(=O)O
T1: PTP1B (Homo sapiens, UniProt P18031)
T1 sequence (P18031 1-321): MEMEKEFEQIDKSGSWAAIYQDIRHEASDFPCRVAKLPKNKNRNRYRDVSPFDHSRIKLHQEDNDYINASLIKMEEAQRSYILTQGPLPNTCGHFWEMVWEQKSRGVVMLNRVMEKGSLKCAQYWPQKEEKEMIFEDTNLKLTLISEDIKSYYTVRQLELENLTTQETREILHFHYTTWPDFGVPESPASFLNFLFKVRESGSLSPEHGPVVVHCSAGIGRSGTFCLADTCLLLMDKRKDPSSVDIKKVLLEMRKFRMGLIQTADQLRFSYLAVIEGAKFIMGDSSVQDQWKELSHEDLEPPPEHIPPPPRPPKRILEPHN

T2: R47E PTP1B (Homo sapiens, UniProt P18031, R47E)
T2 sequence (P18031 1-321 R47E): T1 sequence (P18031 1-321) with R47E

T3: R24M PTP1B (Homo sapiens, UniProt P18031, R24M)
T3 sequence (P18031 1-321 R24M): T1 sequence (P18031 1-321) with R24M

T4: SHP-2 (Homo sapiens, UniProt Q06124)
T4 sequence (Q06124 199-593): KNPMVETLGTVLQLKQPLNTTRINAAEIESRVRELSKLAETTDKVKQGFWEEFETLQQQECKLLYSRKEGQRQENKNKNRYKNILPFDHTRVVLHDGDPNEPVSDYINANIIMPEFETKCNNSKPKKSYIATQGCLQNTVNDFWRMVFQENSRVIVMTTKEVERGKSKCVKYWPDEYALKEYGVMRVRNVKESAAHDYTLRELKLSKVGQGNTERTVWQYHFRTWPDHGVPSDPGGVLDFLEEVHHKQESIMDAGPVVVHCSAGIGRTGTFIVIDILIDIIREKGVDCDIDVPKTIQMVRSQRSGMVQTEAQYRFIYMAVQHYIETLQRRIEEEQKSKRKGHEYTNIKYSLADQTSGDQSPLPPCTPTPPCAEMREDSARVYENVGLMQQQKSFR

T5: PTP-PEST (Homo sapiens, UniProt Q05209)
T5 sequence (Q05209 5-300): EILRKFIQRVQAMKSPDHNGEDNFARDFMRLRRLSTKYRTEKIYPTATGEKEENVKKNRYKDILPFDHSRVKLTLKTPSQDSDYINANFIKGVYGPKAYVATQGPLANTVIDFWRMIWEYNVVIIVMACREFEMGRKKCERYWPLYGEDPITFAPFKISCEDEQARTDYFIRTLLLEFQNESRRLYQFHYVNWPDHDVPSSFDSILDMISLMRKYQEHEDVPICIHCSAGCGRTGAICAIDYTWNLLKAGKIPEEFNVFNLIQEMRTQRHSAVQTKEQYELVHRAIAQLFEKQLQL

T6: R47E PTP1B catalytic domain (amino acids 1-321) (human) (UniProt P18031)
T6 sequence: T1 sequence (P18031 1-321) with R47E

T7: wild-type PTP1B catalytic domain (amino acids 1-321) (human) (UniProt P18031)
T7 sequence: T1 sequence (P18031 1-321)

T8: R24M PTP1B catalytic domain (amino acids 1-321) (human) (UniProt P18031)
T8 sequence: T1 sequence (P18031 1-321) with R24M

B1: Ac-ARKRIpYAA-NH2 (peptide)
peptide: Ac-ARKRI[pY]AA-NH2
SMILES: CC[C@H](C)[C@H](NC(=O)[C@H](CCCNC(=N)N)NC(=O)[C@H](CCCCN)NC(=O)[C@H](CCCNC(=N)N)NC(=O)[C@H](C)NC(C)=O)C(=O)N[C@@H](Cc1ccc(OP(=O)(O)O)cc1)C(=O)N[C@@H](C)C(=O)N[C@@H](C)C(N)=O
B2: Ac-AApYDDAAA-NH2 (peptide)
peptide: Ac-AA[pY]DDAAA-NH2
SMILES: CC(=O)N[C@@H](C)C(=O)N[C@@H](C)C(=O)N[C@@H](Cc1ccc(OP(=O)(O)O)cc1)C(=O)N[C@@H](CC(=O)O)C(=O)N[C@@H](CC(=O)O)C(=O)N[C@@H](C)C(=O)N[C@@H](C)C(=O)N[C@@H](C)C(N)=O
B3: Ac-AApYIRKRA-NH2 (peptide)
peptide: Ac-AA[pY]IRKRA-NH2
SMILES: CC[C@H](C)[C@H](NC(=O)[C@H](Cc1ccc(OP(=O)(O)O)cc1)NC(=O)[C@H](C)NC(=O)[C@H](C)NC(C)=O)C(=O)N[C@@H](CCCNC(=N)N)C(=O)N[C@@H](CCCCN)C(=O)N[C@@H](CCCNC(=N)N)C(=O)N[C@@H](C)C(N)=O

What was measured:
[1] = biological target: T1, PTP1B; assay: PTP assay, wild-type PTP1B; format: biochemical; details: for kcat/KM x 10^7: WT PTP1B aa 1–321, pH 7.4; for kcat/KM x10^6: WT catalytic domain aa 1–321, 100 mM HEPES pH 7.4, monitored at 282 nm
In short: (§1)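 E. coli-expressed catalytic domains were used: wild-type, R24M or R47E PTP1B (aa 1–321), and SHP-1 (aa 205–595). Reactions started with PTP (0.5–20000 nM final) and dephosphorylation was monitored continuously at 282 nm. kcat, KM and kcat/KM came from initial-rate fits (Michaelis–Menten, or V = kcat[E][S]/KM when KM >> [S]) or from fits of progress curves.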

[2] = biological target: T2, R47E PTP1B; assay: PTP assay, R47E PTP1B; format: biochemical; details: for Km / kcat / kcat/KM x 10^7: R47E PTP1B aa 1–321, pH 7.4; for WT/R47E: ratio of kcat/KM, WT over R47E PTP1B (fold decrease by the mutation)
In short: as §1

[3] = biological target: T3, R24M PTP1B; assay: PTP assay, R24M PTP1B; format: biochemical; details: for Km / kcat / kcat/KM x 10^7: R24M PTP1B aa 1–321, pH 7.4; for WT/R24M: ratio of kcat/KM, WT over R24M PTP1B (fold reduction by the mutation)
In short: as §1

[4] = biological target: SHP-1 (Homo sapiens, UniProt P29350); details: catalytic domain; cited from earlier work
SHP-1, sequence (P29350 205-595): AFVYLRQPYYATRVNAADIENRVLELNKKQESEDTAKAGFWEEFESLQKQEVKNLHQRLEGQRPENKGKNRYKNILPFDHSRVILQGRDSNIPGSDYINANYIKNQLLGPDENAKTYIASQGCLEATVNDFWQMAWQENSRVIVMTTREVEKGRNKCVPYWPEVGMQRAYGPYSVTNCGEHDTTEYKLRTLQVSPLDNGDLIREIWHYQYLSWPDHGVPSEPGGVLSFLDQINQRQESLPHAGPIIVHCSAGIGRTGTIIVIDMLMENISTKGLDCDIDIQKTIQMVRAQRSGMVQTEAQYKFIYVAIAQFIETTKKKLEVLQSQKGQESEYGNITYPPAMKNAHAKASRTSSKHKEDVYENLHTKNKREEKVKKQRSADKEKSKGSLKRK

[5] = biological target: T4, SHP-2; details: catalytic domain; cited from earlier work
[6] = biological target: T5, PTP-PEST; assay: PTP assay with pY peptide substrates, PTP-PEST; format: biochemical; details: catalytic domain; pH 7.4
[7] = biological target: T6, R47E PTP1B catalytic domain (amino acids 1-321) (human)
[8] = biological target: T7, wild-type PTP1B catalytic domain (amino acids 1-321) (human)
[9] = biological target: T8, R24M PTP1B catalytic domain (amino acids 1-321) (human)

Molecule | kcat/KM x 10^7 [1] | Km [2] [µM] | kcat [2] [s⁻¹] | kcat/KM x 10^7 [2] | WT/R47E [2] | Km [3] [µM] | kcat [3] [s⁻¹] | kcat/KM x 10^7 [3] | WT/R24M [3] | further results
AApYADDAA | 1.4 x 10^7 M^−1 s^−1 | 12 ± 1 | 34 ± 1 | 0.29 x 10^7 M^−1 s^−1 | 4.8 | 6.4 ± 0.2 | 38 ± 1 | 0.59 x 10^7 M^−1 s^−1 | 2.4 | –
FDIDIpYAA | – | – | – | – | – | – | – | – | – | Km [4]: 13 ± 1 µM; kcat [4]: 33 ± 1 s⁻¹; kcat/KM x10^6 [4]: 2.5 x10^6 M^−1 s^−1; Km [5]: 39 ± 5 µM; kcat [5]: 30 ± 2 s⁻¹; kcat/KM x10^6 [5]: 0.77 x10^6 M^−1 s^−1
ARKRIpYAA | 0.025 x 10^7 M^−1 s^−1 | 31 ± 4 | 37 ± 2 | 0.12 x 10^7 M^−1 s^−1 | 0.21 | – | – | – | – | increased PTP1B activity by R47E mutation ([2]; R47E relative to WT): 5 fold
EIFDFpYAA | – | – | – | – | – | – | – | – | – | Km [4]: 27 ± 4 µM; kcat [4]: 32 ± 2 s⁻¹; kcat/KM x10^6 [4]: 1.2 x10^6 M^−1 s^−1; Km [5]: 54 ± 6 µM; kcat [5]: 26 ± 1 s⁻¹; kcat/KM x10^6 [5]: 0.48 x10^6 M^−1 s^−1
WAGDDpYAA | – | – | – | – | – | – | – | – | – | Km [4]: 45 ± 5 µM; kcat [4]: 57 ± 2 s⁻¹; kcat/KM x10^6 [4]: 1.3 x10^6 M^−1 s^−1; Km [5]: 68 ± 15 µM; kcat [5]: 36 ± 3 s⁻¹; kcat/KM x10^6 [5]: 0.53 x10^6 M^−1 s^−1
EEDNAWpYAA | 2.1 x 10^7 M^−1 s^−1 | 9.5 ± 0.4 | 32 ± 1 | 0.33 x 10^7 M^−1 s^−1 | 6.4 | 1.9 ± 0.1 | 35 ± 1 | 1.8 x 10^7 M^−1 s^−1 | 1.2 | kcat/KM x10^6 [1]: 21 x10^6 M^−1 s^−1
DPRGIpYDQVAG | 0.38 x 10^7 M^−1 s^−1 | 23 ± 1 | 35 ± 1 | 0.15 x 10^7 M^−1 s^−1 | 2.5 | 71 ± 1 | 36 ± 1 | 0.051 x 10^7 M^−1 s^−1 | 7.6 | –
AApYWAYDD | – | – | – | – | – | – | – | – | – | kcat/KM x10^6 [1]: 15 x10^6 M^−1 s^−1
FYDIDpYAA | – | – | – | – | – | – | – | – | – | Km [4]: 28 ± 2 µM; kcat [4]: 66 ± 2 s⁻¹; kcat/KM x10^6 [4]: 2.4 x10^6 M^−1 s^−1; Km [5]: 66 ± 13 µM; kcat [5]: 50 ± 4 s⁻¹; kcat/KM x10^6 [5]: 0.75 x10^6 M^−1 s^−1
AApYAAADD | 0.97 x 10^7 M^−1 s^−1 | 10 ± 1 | 35 ± 1 | 0.35 x 10^7 M^−1 s^−1 | 2.8 | 8.7 ± 0.4 | 37 ± 1 | 0.43 x 10^7 M^−1 s^−1 | 2.3 | –
AApYAADDA | 1.1 x 10^7 M^−1 s^−1 | 11 ± 2 | 36 ± 2 | 0.32 x 10^7 M^−1 s^−1 | 3.4 | 6.9 ± 0.1 | 38 ± 1 | 0.55 x 10^7 M^−1 s^−1 | 2.0 | –
AApYDDIDE | 1.1 x 10^7 M^−1 s^−1 | 56 ± 2 | 43 ± 1 | 0.076 x 10^7 M^−1 s^−1 | 14 | 37 ± 1 | 42 ± 1 | 0.11 x 10^7 M^−1 s^−1 | 10 | kcat/KM x10^6 [1]: 11 x10^6 M^−1 s^−1
Ac-AWGPLpYDEVQM-NH2 | 1.7 x 10^7 M^−1 s^−1 | 5.6 ± 0.4 | 34 ± 2 | 0.61 x 10^7 M^−1 s^−1 | 2.8 | 5 ± 0.5 | 36 ± 1 | 0.72 x 10^7 M^−1 s^−1 | 2.3 | –
Ac-ASSDEpYAA-NH2 | 1.7 x 10^7 M^−1 s^−1 | 32 ± 1 | 31 ± 1 | 0.097 x 10^7 M^−1 s^−1 | 18 | 3.8 ± 0.2 | 32 ± 1 | 0.84 x 10^7 M^−1 s^−1 | 2.0 | kcat/KM [6]: 7.2e+06 M⁻¹ s⁻¹; kcat/KM x10^6 [1]: 17 x10^6 M^−1 s^−1
Ac-AApYDLDEY-NH2 | – | – | – | – | – | – | – | – | – | kcat/KM [6]: 1.3e+08 M⁻¹ s⁻¹; kcat/KM x10^6 [1]: 18 x10^6 M^−1 s^−1
AApYDDAAA | 0.43 x 10^7 M^−1 s^−1 | 34 ± 2 | 33 ± 2 | 0.097 x 10^7 M^−1 s^−1 | 4.4 | – | – | 0.027 x 10^7 M^−1 s^−1 | 16 | –
AApYIRKRA | 0.042 x 10^7 M^−1 s^−1 | 89 ± 3 | 34 ± 2 | 0.038 x 10^7 M^−1 s^−1 | 1.1 | 52 ± 3 | 34 ± 1 | 0.065 x 10^7 M^−1 s^−1 | 0.62 | increased PTP1B activity by R24M mutation ([3]; R24M relative to WT): 1.6 fold
B1 | – | – | – | – | – | – | – | – | – | KM, steady-state dephosphorylation of the pY peptide [7]: 31 µM; KM, steady-state dephosphorylation of the pY peptide [8]: 166 µM
B2 | – | – | – | – | – | – | – | – | – | KM, steady-state dephosphorylation of the pY peptide [7]: 34 µM; KM, steady-state dephosphorylation of the pY peptide [8]: 6.5 µM
B3 | – | – | – | – | – | – | – | – | – | KM, steady-state dephosphorylation of the pY peptide [8]: 89 µM; KM, steady-state dephosphorylation of the pY peptide [9]: 52 µM
